This note sets out measurements from ChEMBL document CHEMBL1828498, “Identification and characterization of a novel integrin-linked kinase inhibitor” (J Med Chem, 2011).

The test system of data set [1] is PC-3. As to the kind of experiment: Reduction in HER2 mRNA expression in human PC3 cells after 24 hrs by RT-PCR analysis. It counts as functional, cell-based. The essentials:
(§1)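 PC-3, PC-3/CA-ILK, SKBR3 and SKBR3/CA-ILK cells treated 24 h in 5% FBS medium; total RNA from 1 × 10^6 cells by Trizol, 1 μg reverse-transcribed, then PCR with gene-specific primers and β-actin reference.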

For data set [2], the system named is SK-BR-3. As to the kind of experiment: Reduction in YB-1 concentration in human SKBR3 cells expressing constitutively active ILK after 24 hrs by Western blot analysis. It counts as functional, cell-based. In short, it runs like this:
(§2)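 PC-3 versus stable PC-3/CA-ILK, or SKBR3 versus transient SKBR3/CA-ILK (electroporation, used 48 h after), treated 24 h in 5% FBS medium; immunoblotting with ECL; representative of three experiments.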
(In general: Immunoblotting shows a protein as a band on a membrane.)

Data set [3] has as its system PC-3. As to the kind of experiment: Induction of change in cell cycle distribution in human PC3 cells up to 2 uM after 48 hrs by flow cytometry. The format is functional, cell-based. The essentials:
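Treated PC-3 cells harvested, fixed in 100% ethanol, stained 30 min at 37°C in the dark with 80 μg/mL PI, 100 μg/mL RNase, 0.1% Triton X-100. Phase distribution by flow cytometry. Mean ± SD, n = 3. Methods give 48 h exposure; the figure legend gives 24 h in 5% FBS.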
A general note: A flow cytometer gives signals particle by particle.

Data set [4] relates to Mus musculus. Put plainly: Inhibition of phosphorylation of Thr-308-Akt in human PC3 cells xenografted nude mouse tumor lysate at 25 mg/kg, po administered for 35 days by Western blot analysis. It counts as functional, organism-based. Also on record: dose 25 mg/kg. The settings on record: Neoplasm, PC-3. In short, it runs like this:
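Tumors harvested at terminal sacrifice after 35 days of daily oral dosing, snap-frozen and stored at -80°C; lysates immunoblotted, three representative tumors per group.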
For orientation: Xenograft models place foreign cells or tissue in a host animal.

Data set [5] concerns Mus musculus. As to the kind of experiment: Decrease in phosphorylation of GSK3-beta in human PC3 cells xenografted nude mouse tumor lysate at 25 mg/kg, po administered for 35 days by Western blot analysis. The format is functional, organism-based. Also noted: dose 25 mg/kg. The conditions noted are these: Neoplasm, PC-3. The essentials: (§3)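 Male NCr athymic nude mice, 5–7 weeks, with s.c. PC-3 xenografts (0.5 × 10^6 cells in 50% Matrigel), dosed by oral gavage once daily for 35 days. Vehicle 0.5% methylcellulose, 0.1% Tween 80 in water, 10 μL/g. Tumors snap-frozen at sacrifice; three tumors per group immunoblotted.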

In data set [6] the test system is Mus musculus. Put plainly: Toxicity in nude mouse assessed as weight loss at 50 mg/kg, po administered for 35 days. The format is organism-based. Also on record: dose 50 mg/kg, route oral. The conditions noted are these: in vivo, 840 h. In short, it runs like this: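 Male NCr nude mice bearing s.c. PC-3 tumors, dosed once daily by oral gavage in 0.5% methylcellulose/0.1% Tween 80 vehicle, 10 μL/g, for 35 days; body weight recorded weekly.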

Data set [7] concerns the target T1, Scaffold protein ILK (Homo sapiens) (UniProt Q13418).
T1 sequence (whole entry): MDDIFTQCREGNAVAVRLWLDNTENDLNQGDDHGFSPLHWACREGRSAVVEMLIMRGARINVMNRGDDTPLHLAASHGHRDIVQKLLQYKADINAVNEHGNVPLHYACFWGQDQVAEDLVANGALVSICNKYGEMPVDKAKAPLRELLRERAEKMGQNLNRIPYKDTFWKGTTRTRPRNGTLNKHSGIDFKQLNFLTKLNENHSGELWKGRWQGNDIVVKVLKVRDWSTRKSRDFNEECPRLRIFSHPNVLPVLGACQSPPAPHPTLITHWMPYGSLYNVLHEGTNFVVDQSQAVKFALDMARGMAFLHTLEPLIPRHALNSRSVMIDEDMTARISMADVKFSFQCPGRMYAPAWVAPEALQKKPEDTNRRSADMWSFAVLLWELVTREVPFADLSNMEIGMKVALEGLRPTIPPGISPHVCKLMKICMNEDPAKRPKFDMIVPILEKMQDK
As to the kind of experiment: Inhibition of ILK in human PC3 cells expressing constitutively active ILK assessed as decrease in phosphorylated ERK1/2 concentration by Western blot analysis. The settings on record: PC-3. It counts as cell-based. The essentials:
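Stable PC-3 clones expressing GFP-CA-ILK (G418 250 μg/mL selection, GFP sorting) treated 24 h in 5% FBS medium. Phospho-ERK1/2 and phospho-p38 detected by immunoblot with ECL. Representative of three experiments.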

The subject of data set [8] is PC-3. As to the kind of experiment: Reduction in EGFR mRNA expression in human PC3 cells expressing constitutively active ILK after 24 hrs by RT-PCR analysis. It counts as functional, cell-based. In short, it runs like this: as §1
The subject of data set [9] is Mus musculus. Put plainly: Decrease in phosphorylation of MLC in human PC3 cells xenografted nude mouse tumor lysate at 25 mg/kg, po administered for 35 days by Western blot analysis. It counts as functional, organism-based. Also on record: dose 25 mg/kg. The conditions noted are these: Neoplasm, PC-3. The essentials: as §3
In data set [10] the target is T1, Scaffold protein ILK (Homo sapiens). Put plainly: Inhibition of ILK in human PC3 cells assessed as decrease in phosphorylated ERK1/2 concentration by Western blot analysis. It counts as cell-based. The settings on record: PC-3. In short, it runs like this: (§4)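 PC-3 cells exposed to graded concentrations for 24 h in 5% FBS medium. Immunoblotting for phospho-Tyr397-FAK, ERK1/2, p38 and JNK. Lysis in 1% SDS buffer, primary antibody 1:1000 at 4°C for 2 h, ECL. Three independent experiments.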

Data set [11] relates to PC-3. As to the kind of experiment: Induction of apoptosis in human PC3 cells assessed as early apoptotic cells at 2 uM by annexin V/PI staining (reference value: 5.6%). It counts as functional.
Data set [12] deals with PC-3. As to the kind of experiment: Suppression of tumor growth in human PC3 cells xenografted in nude mouse at 50 mg/kg/day, po administered for 35 days relative to control. The format is functional. The essentials: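 Male NCr athymic nude mice, s.c. 0.5 × 10^6 PC-3 cells in 50% Matrigel; established tumors randomized (n=6) to daily oral gavage in 0.5% methylcellulose/0.1% Tween 80 in water, 10 μL/g, 35 days; weekly caliper volume = width² × length × 0.52; mean ± SEM, ANOVA or t-test.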

Data set [13] has as its system PrEC. As to the kind of experiment: Antiproliferative activity against human PrEC cells at 1 to 5 uM by MTT assay. The format is cell-based. In short, it runs like this: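 Cancer lines seeded 5000/well and nonmalignant PrEC/MEC 8000/well in 10% FBS, 24 h before treatment. Compound exposure 24 h in 5% FBS medium, 0.1% final DMSO. MTT (0.25 mg/mL) for 1 h at 37°C, dye solubilized in DMSO, absorbance read at 570 nm. Mean ± SD, n = 6.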

Data set [14] has as its system PC-3. Put plainly: Reduction in YB-1 mRNA expression in human PC3 cells expressing constitutively active ILK after 24 hrs by RT-PCR analysis. The format is functional, cell-based. The essentials: as §1
Data set [15] has as its system PC-3. Put plainly: Reduction in HER2 mRNA expression in human PC3 cells expressing constitutively active ILK after 24 hrs by RT-PCR analysis. The format is functional, cell-based. The essentials:
as §1

Data set [16] has as its target T1, Scaffold protein ILK (Homo sapiens). Put plainly: Inhibition of ILK in human PC3 cells assessed as decrease in phosphorylated p38 concentration by Western blot analysis. It counts as cell-based. The conditions noted are these: PC-3. The essentials: as §4
Data set [17] concerns SK-BR-3. Put plainly: Reduction in EGFR mRNA expression in human SKBR3 cells after 24 hrs by RT-PCR analysis. The format is functional, cell-based. In short, it runs like this:
as §1

The test system of data set [18] is PC-3. As to the kind of experiment: Reduction in EGFR concentration in human PC3 cells expressing constitutively active ILK after 24 hrs by Western blot analysis. It counts as functional, cell-based. In short, it runs like this:
as §2

Data set [19] relates to PC-3. Put plainly: Cytotoxicity against human PC3 cells expressing Atg5 siRNA assessed as cell viability by MTT assay. It counts as functional, cell-based. The essentials: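 PC-3 cells electroporated with Atg5 siRNA (or control siRNA) and used 48 h after transfection. Treated 24 h in 5% FBS medium, 0.1% DMSO. Viability by MTT, 1 h at 37°C, absorbance 570 nm. Mean ± SD, n = 6.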

For data set [20], the target named is Proto-oncogene tyrosine-protein kinase Src (Homo sapiens) (UniProt P12931). Put plainly: Inhibition of cSRC at 5 uM assessed as remaining activity.

Active and inactive are the calls of the source. No cut-off for these calls is given here.

Sequence of Proto-oncogene tyrosine-protein kinase Src (Homo sapiens) (P12931 2-536 limits assumed): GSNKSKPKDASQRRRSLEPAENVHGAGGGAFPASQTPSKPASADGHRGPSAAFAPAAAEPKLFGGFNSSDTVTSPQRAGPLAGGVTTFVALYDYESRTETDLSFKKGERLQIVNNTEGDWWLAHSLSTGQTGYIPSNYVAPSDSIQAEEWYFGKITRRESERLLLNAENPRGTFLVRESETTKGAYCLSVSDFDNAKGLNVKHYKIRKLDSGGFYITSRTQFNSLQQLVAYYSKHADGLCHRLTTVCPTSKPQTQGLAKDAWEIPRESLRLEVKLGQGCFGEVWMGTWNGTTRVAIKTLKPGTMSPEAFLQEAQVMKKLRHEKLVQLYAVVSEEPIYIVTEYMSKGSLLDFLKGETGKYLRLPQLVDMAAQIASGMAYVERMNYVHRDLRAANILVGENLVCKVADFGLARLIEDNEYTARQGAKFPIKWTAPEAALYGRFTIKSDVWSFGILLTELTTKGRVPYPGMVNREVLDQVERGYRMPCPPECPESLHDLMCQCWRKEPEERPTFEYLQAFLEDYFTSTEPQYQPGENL

With `CNC(=O)CCc1cc(-c2ccc(-c3ccc(C(F)(F)F)cc3)cc2)n(-c2ccc(N3CCNCC3)cc2)n1`, the Activity result was “Dose-dependent effect” in data set [1]; “Non-toxic” in data set [6]; 7.1% in data set [11]; 62% in [12]; “Dose-dependent effect” in data set [17]; 91% in [20]. For the same compound, the outcome in data set [2], in data set [3], in [4], in data set [8], in data set [14] and in [15] was inactive. In addition, the result in data set [18] and in data set [19] was inactive. Also, the outcome in data set [5] and in [9] was Active. Further, the inhibition result in [7] is “inactive”. Also, the inhibition result in data set [10] and in data set [16] was “Dose-dependent effect” in each case. Moreover, the “inhibition (INH)” value in data set [13] is listed as “Not Active”.
